Data as given in ChEMBL document CHEMBL2413060, “Synthesis, biological evaluation and molecular docking studies of some pyrimidine derivatives” (2013).
Values after ≈ are worked out from the molar mass of the structure shown.

Tests used:
Format in all cases: functional
Pseudomonas aeruginosa [1] = experiment: Antibacterial activity against Pseudomonas aeruginosa ATCC 9027 after 24 hrs by two-fold serial dilution method; settings: ATCC 9027, 24 h
In short: (§1)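 Two-fold serial broth dilution in sterile nutrient broth at 500, 250, 125, 62.5, 31.25, 15.63, 7.82 and 3.91 µg/ml, with dimethylformamide ≤2.5%. Organisms were pre-grown 24 h in broth, and 0.1 ml inoculum was added per 5 ml tube. Tubes were incubated at 37°C, 24 h for bacteria and 48 h for fungi. MIC was taken as the lowest concentration giving no turbidity.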

Candida albicans = experiment: Antifungal activity against Candida albicans ATCC 2091 assessed as diameter of inhibition zone at 1 mg/ml after 48 hrs by cup diffusion method (reference value: 22 mm); settings: ATCC 2091, 48 h, read-out: DIZ
Pseudomonas aeruginosa [2] = experiment: Antibacterial activity against Pseudomonas aeruginosa ATCC 9027 assessed as diameter of inhibition zone at 1 mg/ml after 24 hrs by cup diffusion method (reference value: 16 mm); settings: ATCC 9027, 24 h, read-out: DIZ
Staphylococcus aureus [3] = experiment: Antibacterial activity against Staphylococcus aureus ATCC 6538P assessed as diameter of inhibition zone at 1 mg/ml after 24 hrs by cup diffusion method (reference value: 15 mm); settings: read-out: DIZ
Shigella flexneri [4] = experiment: Antibacterial activity against Shigella flexneri ATCC 15391 assessed as diameter of inhibition zone at 1 mg/ml after 24 hrs by cup diffusion method (reference value: 17 mm); settings: ATCC 15391, 24 h, read-out: DIZ
Pseudomonas aeruginosa [5] = experiment: Antibacterial activity against Pseudomonas aeruginosa ATCC 9027 after 24 hrs by two-fold serial dilution method relative to ofloxacin
Shigella flexneri [6] = experiment: Antibacterial activity against Shigella flexneri ATCC 15391 after 24 hrs by two-fold serial dilution method relative to ofloxacin
Shigella flexneri [7] = experiment: Antibacterial activity against Shigella flexneri ATCC 15391 after 24 hrs by two-fold serial dilution method; settings: ATCC 15391, 24 h; in short: as §1
HOP-92 = experiment: Cytotoxicity against human HOP92 cells assessed as growth inhibition at 10 uM; settings: read-out: GI
HOP-62 = experiment: Cytotoxicity against human HOP62 cells assessed as growth inhibition at 10 uM; settings: read-out: GI
Staphylococcus aureus [8] = experiment: Antibacterial activity against Staphylococcus aureus ATCC 6538P after 24 hrs by two-fold serial dilution method; in short: as §1
SNB-75 = experiment: Cytotoxicity against human SNB75 cells assessed as growth inhibition at 10 uM; settings: read-out: GI
In short: (§2)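 Single-dose screen on human tumour cell lines. Growth of treated cells is expressed as percent of untreated growth, plotted as a mean graph, and reported as percent growth inhibition.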

NCI-H23 = experiment: Cytotoxicity against human NCI-H23 cells assessed as growth inhibition at 10 uM; settings: read-out: GI; in short: as §2
NCI/ADR-RES = experiment: Cytotoxicity against human NCI/ADR-RES cells assessed as growth inhibition at 10 uM; settings: read-out: GI; in short: as §2
Malme-3M = experiment: Cytotoxicity against human MALME-3M cells assessed as growth inhibition at 10 uM; settings: read-out: GI
UACC-257 = experiment: Cytotoxicity against human UACC257 cells assessed as growth inhibition at 10 uM; settings: read-out: GI
In short: (§3)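 Single-dose screen in a sixty-cell human tumour line panel; percent growth of treated cells relative to untreated was read and reported as percentage growth inhibition, shown as a mean graph. Compounds meeting the threshold inhibition criteria went on to five-dose testing.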

OVCAR-8 = experiment: Cytotoxicity against human OVCAR8 cells assessed as growth inhibition at 10 uM; settings: read-out: GI; in short: as §2
SK-MEL-2 = experiment: Cytotoxicity against human SK-MEL-2 cells assessed as growth inhibition at 10 uM; settings: read-out: GI; in short: as §2
UO-31 = experiment: Cytotoxicity against human UO31 cells assessed as growth inhibition at 10 uM; settings: read-out: GI; in short: as §3

Row | SMILES | MIC (Pseudomonas aeruginosa [1]) [µg/mL] | MIC (Shigella flexneri [7]) [µg/mL] | MIC (Staphylococcus aureus [8]) [µg/mL] | zone of inhibition at 1000 µg/mL (Candida albicans) [mm] | zone of inhibition at 1000 µg/mL (Pseudomonas aeruginosa [2]) [mm] | zone of inhibition at 1000 µg/mL (Staphylococcus aureus [3]) [mm] | zone of inhibition at 1000 µg/mL (Shigella flexneri [4]) [mm] | Activity (Pseudomonas aeruginosa [5]) [%] | Activity (Shigella flexneri [6]) [%] | inhibition of growth at 10 µM (HOP-92) [%] | inhibition of growth at 10 µM (HOP-62) [%] | inhibition of growth at 10 µM (SNB-75) [%] | inhibition of growth at 10 µM (NCI-H23) [%] | inhibition of growth at 10 µM (NCI/ADR-RES) [%] | inhibition of growth at 10 µM (Malme-3M) [%] | inhibition of growth at 10 µM (UACC-257) [%] | inhibition of growth at 10 µM (OVCAR-8) [%] | inhibition of growth at 10 µM (SK-MEL-2) [%] | inhibition of growth at 10 µM (UO-31) [%]
1 | N#Cc1c(N2CCN(Cc3ccccc3)CC2)nc(=S)[nH]c1-c1ccccc1 | 125 (≈ 323 µM) | 125 (≈ 323 µM) |  | 22 | 18 | 15 | 20 | 60 | 60 |  |  |  |  |  |  |  |  |  | 
2 | CC1(C)S[C@@H]2[C@H](NC(=O)[C@H](N)c3ccccc3)C(=O)N2[C@H]1C(=O)O [AMPICILLIN] |  |  | 3.91 (≈ 11.2 µM) |  | 16 | 41 | 22 |  |  |  |  |  |  |  |  |  |  |  | 
3 | N#Cc1c(N2CCCCC2)nc(=S)[nH]c1-c1ccc([N+](=O)[O-])cc1 |  | 125 (≈ 366 µM) |  | 22 | 17 | 15 | 23 | 60 | 60 |  |  |  |  |  |  |  |  |  | 
4 | N#Cc1c(N2CCCCC2)nc(=S)[nH]c1-c1ccco1 |  |  | 125 (≈ 437 µM) | 22 | 16 | 18 | 17 |  |  |  |  |  |  |  |  |  |  |  | 
5 | Cn1c(N2CCOCC2)nc(-c2ccco2)c(C#N)c1=O |  |  |  | 22 | 17 | 15 | 17 |  |  |  |  |  |  |  |  | 69.8 | 47.1 |  | 
6 | Cn1c(N2CCCCC2)nc(-c2ccco2)c(C#N)c1=O |  |  |  | 22 | 16 | 15 | 19 |  |  |  |  |  |  |  |  |  |  | 70.7 | 

More lines, main results first:

Row | MIC (Pseudomonas aeruginosa [1]) [µg/mL] | MIC (Shigella flexneri [7]) [µg/mL] | MIC (Staphylococcus aureus [8]) [µg/mL] | SMILES | zone of inhibition at 1000 µg/mL (Candida albicans) [mm] | zone of inhibition at 1000 µg/mL (Pseudomonas aeruginosa [2]) [mm] | zone of inhibition at 1000 µg/mL (Staphylococcus aureus [3]) [mm] | zone of inhibition at 1000 µg/mL (Shigella flexneri [4]) [mm] | Activity (Pseudomonas aeruginosa [5]) [%] | Activity (Shigella flexneri [6]) [%] | inhibition of growth at 10 µM (HOP-92) [%] | inhibition of growth at 10 µM (HOP-62) [%] | inhibition of growth at 10 µM (SNB-75) [%] | inhibition of growth at 10 µM (NCI-H23) [%] | inhibition of growth at 10 µM (NCI/ADR-RES) [%] | inhibition of growth at 10 µM (Malme-3M) [%] | inhibition of growth at 10 µM (UACC-257) [%] | inhibition of growth at 10 µM (OVCAR-8) [%] | inhibition of growth at 10 µM (SK-MEL-2) [%] | inhibition of growth at 10 µM (UO-31) [%]
7 | 125 (≈ 505 µM) | 125 (≈ 505 µM) |  | N#Cc1c(Cl)nc(=S)[nH]c1-c1ccccc1 | 22 | 18 | 15 | 22 |  |  | 48.5 | 47.4 |  |  |  |  |  |  |  | 
8 |  | 125 (≈ 570 µM) |  | N#Cc1c(-c2ccco2)[nH]c(=S)[nH]c1=O | 22 | 16 | 15 | 21 |  | 60 |  |  | 42.8 | 78.6 | 74.2 | 55.6 |  |  |  | 
9 |  | 125 (≈ 425 µM) |  | Cn1c(N2CCCCC2)nc(-c2ccccc2)c(C#N)c1=O | 22 | 17 | 15 | 24 |  |  |  |  |  |  |  |  | 71.9 | 42.4 | 69.8 | 
10 | 125 (≈ 324 µM) |  |  | Cn1c(N2CCN(Cc3ccccc3)CC2)nc(-c2ccccc2)c(C#N)c1=O | 22 | 18 | 17 | 17 |  |  |  |  |  |  |  |  |  | 54.6 |  | 49.1
